Yeast growth inh = growth inhibitors of yeast BB579 in restrictive medium, primary screen, yeast lifespan-shortening project, S. cerevisiae. OD615, 48 h. inhibition, % at 10 µM. 0.51% of 140,000 active;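 active = inhibition above a set limit, 3 SD over the mean compound inhibition, cut at about 44% in these data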
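System: Saccharomyces cerevisiae DeaD strain BB579, replicative lifespan model yeast. Buffer or medium: restrictive glucose-based CSMM-D medium. Doses: one dose, 10 µM compound with 0.25% DMSO. Timing: 4 h preincubation and 48 h exposure at 30 °C. Detection: turbidity as optical density at 615 nm. Benchmarks: amphotericin B 10 µg/mL, positive.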
Phagocyt inh = inhibitors of macrophage phagocytosis, primary screen, imaging, J774A.1 cells, IgG beads; J774A.1 macrophage IgG-bead phagocytosis; inhibition, % at 5 µM; 0.07% of 110,000 active;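 active = inhibition above the mean of the plate negative controls plus 5 SD, cut at about 13% in these data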;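 also: phagocytic index as fraction of beads internalized from green versus red external bead signal; plate controls were DMSO negative control for no effect and cytochalasin-D positive control for full effect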
RAM network inh = inhibitors of the yeast RAM network, primary screen, dse1pr::URA3 reporter, 5-FOA selection. 1.8% of 190,000 active. inhibition, % at 50 µM. AID 868, 2007. S. cerevisiae dse1pr::URA3 reporter, 5-FOA growth OD615, 2 d; analog-sensitive cbk1-as2 kinase mutant strain;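 active = inhibition above a set limit, 3 SD over mean compound inhibition, cut at about 8.4% in these data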;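 also: 0% = DMSO-only wells with no growth and 100% = 10 µM 1-NA-PP1 full growth; inhibition rescues growth on 5-FOA so higher OD means more RAM inhibition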
Measles CPE = compounds protecting cells from measles virus cytopathic effect, primary screen, measles RdRp inhibitor project, single point, MLSMR library, absorbance; AID 841, 2007; 1.5% of 140,000 active; Measles virus-infected cells, CPE protection; protection (pct of control), % at 4 µM; in the data active = protection mostly above about 24%, no sharp cut-off; inactive = mostly below about 26%
Yeast life ext = compounds extending yeast replicative lifespan, primary screen, S. cerevisiae, OD615 | S. cerevisiae growth with nicotinamide; deaD strain in restrictive glucose medium | inhibition of the nicotinamide effect, % at 10 µM | 0.68% of 130,000 active | AID 775, 2007;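 active = inhibition above a set limit, placed 3 SD over the median of all compounds, cut at about 26% in these data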;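 also: 0% = nicotinamide-treated wells and 100% = cells grown without nicotinamide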
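System: DeaD-strain S. cerevisiae / Buffer or medium: CSMM-D, restrictive glucose (dextrose) synthetic minimal medium / Probe or stimulus: nicotinamide, 1.5 mM, co-present with compound / Compound: one concentration, 10 µM, DMSO 0.25% / Incubation: 48 h compound exposure at 30 °C, humidified / Technique: optical density (absorbance) at 615 nm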
RAM efflux-def = 5-FOA growth of efflux-deficient control yeast, dose response, counter-screen for RAM network inhibitor project, S. cerevisiae, OD615 | S. cerevisiae efflux-deficient reporter strain, 5-FOA growth OD615, 2 days | shares compounds with RAM network inh | max inhibition, % | AID 1305, 2008 | 1,200 tested, under 10 active; call rule not given here;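 also: plate controls were vehicle for no effect and reference inhibitor for full effect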
Numbers without * were called inactive; . = not tested or not shown; [ ] = dose if it differs, or a comment. A selection: hits, their analogues and other compounds. The true share with any hit is near 3.6%.

SMILES	Yeast growth inh	Phagocyt inh	RAM network inh	Measles CPE	Yeast life ext	RAM efflux-def
COc1cc2c(=O)n(Cc3ccco3)c(=O)n(CC(=O)c3ccc(Br)cc3)c2cc1OC	-66	0	12*	2	-8	2
CCC1(C)Cc2c(sc3nc(NN)n(C)c(=O)c23)CO1 (stereo not given)	-31	-1	2	3	-14	.
COC(=O)/C(=C1/Oc2ccc(C(C)(C)C)cc2S1)C(F)(F)F	-48	-8	3	10	9	.
CCOC(=O)C1=C(O)/C(=C/c2cc(OC)c(O)c(OC)c2)SC1=Nc1ccc(OC)cc1	-15	-8	16*	3	4	10
CCOc1ccc2nc3c(cc2c1)CN(CCOC)C(=NCCOC)S3	-31	.	14*	6	4	3
Fc1ccc(-c2nc3ccccc3c3nc4ccccc4n23)cc1	-23	0	0	30	-4	.
O=C(CCCc1nc2ccccc2s1)N1CCN(c2ccccc2)CC1	-28	-2	0	7	-3	.
COc1ccc(C2NC(=O)NC(C)=C2C(=O)Nc2cc(C)ccc2C)cc1OC (stereo not given)	0	-1	12*	7	-14	4
CN(CC(=O)Nc1ccc(S(=O)(=O)N2CCCC2)cc1)Cc1c(F)cccc1Cl	.	.	3	.	.	.
Cc1nnc(SC(C)C(=O)Nc2ncc(Cl)cc2Cl)n1Cc1ccccc1 (stereo not given)	-9	-1	0	13	-5	.
CC(C)c1ccc(/C=C(\c2nc3ccccc3[nH]2)S(=O)(=O)c2ccccc2)cc1	-47	0	19*	0	6	3
O=C/C(=C\Nc1ccc(C(=O)N2CCOCC2)cc1)c1nc2ccccc2o1	.	.	0	.	.	.
Cc1ccc(SCCNC(=O)c2ccc(C)c(S(=O)(=O)Nc3ccccc3C)c2)cc1	-18	3	17*	3	-19	3
O=C(CNC(=S)N(Cc1ccccc1)Cc1ccccc1F)NCc1ccc(Cl)cc1	.	.	16*	.	.	2
COCCOC(=O)c1c(C)oc2ccc(OC(=O)c3c(OC)cccc3OC)cc12	-34	0	12*	22	-7	1
O=C(Nc1ccc(Cl)cc1)c1cccnc1N1CCCCC1	-62	-1	2	3	-4	.
CCCC(CCC)=NNc1ccc(S(=O)(=O)Nc2ccccc2OC)cc1[N+](=O)[O-]	-49	-4	16*	7	14	2
Cc1ccccc1C(=O)NC(=S)Nc1ccc(Oc2ccc(Cl)cc2)cc1	-64	.	13*	17	25	3
CCOC(=O)C(C)Sc1nc(-c2cccs2)ccc1C#N (stereo not given)	-23	9	13*	5	-14	2
CCOC(=O)c1c(-c2ccc(C)o2)csc1NC(=O)CSc1nncs1	-63	1	12*	6	-20	1
C/C(Cl)=C/Cn1c(SCC(C)C)nc2c1c(=O)[nH]c(=O)n2C	.	1	.	.	.	.
CCC1(C)Cc2ccccc2-c2nc3n(c(=O)c21)CCCCC3 (stereo not given)	-57	-1	0	19	-7	.
CCOC(=O)c1c(-c2ccc(C)o2)csc1NC(=O)CN1CCCCC1	.	.	0	.	.	.
CCOC(=O)C(C)(C)Sc1nc2c(cnn2-c2ccc(Cl)cc2)c(=O)[nH]1	-103	163*[fluoresces]	14*	18	4	3
CS(=O)(=O)Nc1ccc(C(=O)NCCSCc2c(F)cccc2Cl)cc1	.	.	4	.	.	.
SMILES	Yeast growth inh	Phagocyt inh	RAM network inh	Measles CPE	Yeast life ext	RAM efflux-def
Cc1ccc(NS(=O)(=O)c2ccc(C3CCCCC3)cc2)cc1	-39	.	14*	6	3	5
CN(C)S(=O)(=O)c1ccc(Cl)c(NC(=O)CSc2nc3c(cc2C#N)C(=O)CCC3)c1	-44	-6	1	6	0	.
COC(=O)c1ccc(Cl)cc1NC(=O)/C=C/c1ccc(C)o1	-32	3	13*	5	3	4
CCCCCCNC(=O)c1cc(-c2ccco2)nc2ccccc12	-47	.	13*	19	.	2
CCCOC(=O)CSc1nnc(-c2ccc(Cl)cc2Cl)o1	-35	-2	3	3	-7	.
Cc1cc(C)cc(C(=O)Nc2ccc(NC(=O)Cc3ccccc3)cc2)c1	.	.	6	.	.	.
CCCN1C(=O)/C(=C/c2ccc(C)s2)SC1=Nc1ccc(OC)cc1	-25	3	21*	3	3	2
COc1ccc(C(=O)OCC(=O)NCCN2C(=O)CSC2=O)cc1	.	.	0	.	.	.
CC(C)CCNC(=O)c1cc(-c2ccco2)nc2ccccc12	-25	.	4	7	-5	.
O=C(CSc1nnc(-c2cccc(S(=O)(=O)N3CCCCC3)c2)o1)c1ccc[nH]1	-37	-1	1	12	-12	.
CCc1c(C)nc(Nc2nc(C)c3ccc(OC)cc3n2)[nH]c1=O	13	0	1	19	-9	.
COc1ccc(OC)c(C(=O)N2CCC(C(=O)c3ccc(F)cc3)CC2)c1	5	.	0	3	.	.
COc1ccccc1-n1cnc2c(c1=O)c1nc3ccccc3nc1n2-c1ccc(C)cc1	-46	6	11*	33	3	3
O=C(OCC#CCSc1nnc(-c2cccc3ccccc23)o1)c1cccs1	-45	0	14*	7	-9	2
Cc1ccc(-c2cc(C(F)F)nc(N3CCC(C)CC3)n2)cc1	-4	-1	12*	4	-16	5
COc1ccc(OC)c(NC(=O)C(Sc2ccccc2)c2ccccc2)c1 (stereo not given)	-24	-1	14*	7	-6	4
CCOC(=O)C1=C(O)c2ccccc2C(=O)/C1=C\c1ccc(CC)cc1	-18	2	6	10	23	.
COC(=O)c1ccc(NCCc2csc(-c3ccc(C)cc3)n2)c([N+](=O)[O-])c1	-20	0	5	9	-23	.
O=C(CNS(=O)(=O)c1cccc(Cl)c1)OCc1csc(-c2ccccc2)n1	-33	-9	6	14	-7	.
COc1cccc(CN(Cc2ccco2)C(c2ccc(F)cc2)c2nnnn2C(C)(C)C)c1 (stereo not given)	-51	0	14*	12	-3	3
CN(C)S(=O)(=O)c1ccc(N2CCCC2)c(C(=O)NC(c2ccccc2)c2ccccc2)c1	2	0	2	11	-14	.
CC1CC(C)(C)N(C(=O)NC2CCCCC2)c2ccccc21 (stereo not given)	26	.	0	11	.	.
Fc1ccc(C2CC(c3cccs3)=NN2C(=S)Nc2ccccc2)cc1 (stereo not given)	-18	2	5	14	3	.
CSc1nnc2c3ccccc3c3ccccc3c2n1	-59	.	13*	5	-8	3
CCOC(=O)C(C)(C)N(Cc1cccc(C)c1)S(=O)(=O)c1cccc([N+](=O)[O-])c1	-16	-2	13*	36	-1	0
CSc1nc(Cc2ccccc2)nc2ccccc12	.	.	-1	.	.	.
CN(C(=O)COC(=O)c1sc2ccccc2c1Cl)C1CCCCC1	-10	1	14*	9	6	3

Bioassay records deposited in PubChem BioAssay by several laboratories.
